Laboratory results published in ChEMBL document CHEMBL1137737, “Synthesis, antimicrobial and cytotoxic activities of 1,3,4-oxadiazoles, 1,3,4-thiadiazoles and 1,2,4-triazoles” (Eur J Med Chem, 2009).
Converted amounts (≈) assume the structure as drawn.

Legend:
Assay type in all cases: functional
Staphylococcus aureus [1] = assay: Antibacterial activity against Staphylococcus aureus NCIM 5021 at 100 ug/disk after 24 hrs by agar disc-diffusion method; conditions: NCIM 5021, 24 h, read-out: DIZ
Method in brief: (§1)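 Sterile 6 mm filter-paper discs are soaked in compound solution in DMSO and placed on nutrient agar plates already inoculated with each organism. Plates are incubated at 37 °C. The diameter of the growth-inhibition zone is read after 24 h for bacteria and after 48 h for fungi.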

Proteus vulgaris [2] = assay: Antibacterial activity against Proteus vulgaris NCIM 2027 at 100 ug/disk after 24 hrs by agar disc-diffusion method; conditions: NCIM 2027, 24 h, read-out: DIZ; method in brief: as §1
Bacillus subtilis [3] = assay: Antibacterial activity against Bacillus subtilis NCIM 2063 at 100 ug/disk after 24 hrs by agar disc-diffusion method; conditions: NCIM 2063, 24 h, read-out: DIZ; method in brief: as §1
Fusarium solani [4] = assay: Antifungal activity against Fusarium solani NCIM 1330 at 200 ug/disk after 48 hrs by agar disc-diffusion method; conditions: NCIM 1330, 48 h, read-out: DIZ; method in brief: as §1
Bacillus subtilis [5] = assay: Antibacterial activity against Bacillus subtilis NCIM 2063 at 200 ug/disk after 24 hrs by agar disc-diffusion method; conditions: NCIM 2063, 24 h, read-out: DIZ; method in brief: as §1
Aspergillus niger [6] = assay: Antifungal activity against Aspergillus niger NCIM 596 at 200 ug/disk after 48 hrs by agar disc-diffusion method; conditions: NCIM 596, 48 h, read-out: DIZ; method in brief: as §1
Proteus vulgaris [7] = assay: Antibacterial activity against Proteus vulgaris NCIM 2027 at 200 ug/disk after 24 hrs by agar disc-diffusion method; conditions: NCIM 2027, 24 h, read-out: DIZ; method in brief: as §1
Aspergillus niger [8] = assay: Antifungal activity against Aspergillus niger NCIM 596 at 100 ug/disk after 48 hrs by agar disc-diffusion method; conditions: NCIM 596, 48 h, read-out: DIZ; method in brief: as §1
Curvularia lunata [9] = assay: Antifungal activity against Curvularia lunata NCIM 716 at 200 ug/disk after 48 hrs by agar disc-diffusion method; conditions: NCIM 716, 48 h, read-out: DIZ; method in brief: as §1
Staphylococcus aureus [10] = assay: Antibacterial activity against Staphylococcus aureus NCIM 5021 at 200 ug/disk after 24 hrs by agar disc-diffusion method; conditions: NCIM 5021, 24 h, read-out: DIZ; method in brief: as §1
Curvularia lunata [11] = assay: Antifungal activity against Curvularia lunata NCIM 716 at 100 ug/disk after 48 hrs by agar disc-diffusion method; conditions: NCIM 716, 48 h, read-out: DIZ; method in brief: as §1
Fusarium solani [12] = assay: Antifungal activity against Fusarium solani NCIM 1330 at 100 ug/disk after 48 hrs by agar disc-diffusion method; conditions: NCIM 1330, 48 h, read-out: DIZ; method in brief: as §1
Klebsiella pneumoniae [13] = assay: Antibacterial activity against Klebsiella pneumoniae NCIM 2957 at 100 ug/disk after 24 hrs by agar disc-diffusion method; conditions: NCIM 2957, 24 h, read-out: DIZ; method in brief: as §1
Klebsiella pneumoniae [14] = assay: Antibacterial activity against Klebsiella pneumoniae NCIM 2957 at 200 ug/disk after 24 hrs by agar disc-diffusion method; conditions: NCIM 2957, 24 h, read-out: DIZ; method in brief: as §1
Fusarium solani [15] = assay: Antifungal activity against Fusarium solani NCIM 1330 after 48 hrs by microdilution susceptibility method; conditions: NCIM 1330, 48 h
Method in brief: (§2)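 This is a microdilution susceptibility test. Organism suspensions are inoculated into wells holding the dilution series, then incubated at 36 °C for 24 h (bacteria) or 48 h (fungi). MIC is the lowest concentration giving no turbidity, i.e. complete inhibition of visible growth.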

Curvularia lunata [16] = assay: Antifungal activity against Curvularia lunata NCIM 716 after 48 hrs by microdilution susceptibility method; conditions: NCIM 716, 48 h; method in brief: as §2
Staphylococcus aureus [17] = assay: Antibacterial activity against Staphylococcus aureus NCIM 5021 after 24 hrs by microdilution susceptibility method; conditions: NCIM 5021, 24 h; method in brief: as §2

Compound | MIC (Fusarium solani [15]) [µg/mL] | MIC (Curvularia lunata [16]) [µg/mL] | MIC (Staphylococcus aureus [17]) [µg/mL] | zone of inhibition at 100 µg/disc (Staphylococcus aureus [1]) [mm] | zone of inhibition at 100 µg/disc (Proteus vulgaris [2]) [mm] | zone of inhibition at 100 µg/disc (Bacillus subtilis [3]) [mm] | zone of inhibition at 200 µg/disc (Fusarium solani [4]) [mm] | zone of inhibition at 200 µg/disc (Bacillus subtilis [5]) [mm] | zone of inhibition at 200 µg/disc (Aspergillus niger [6]) [mm] | zone of inhibition at 200 µg/disc (Proteus vulgaris [7]) [mm] | zone of inhibition at 100 µg/disc (Aspergillus niger [8]) [mm] | zone of inhibition at 200 µg/disc (Curvularia lunata [9]) [mm] | zone of inhibition at 200 µg/disc (Staphylococcus aureus [10]) [mm] | zone of inhibition at 100 µg/disc (Curvularia lunata [11]) [mm] | zone of inhibition at 100 µg/disc (Fusarium solani [12]) [mm] | zone of inhibition at 100 µg/disc (Klebsiella pneumoniae [13]) [mm] | zone of inhibition at 200 µg/disc (Klebsiella pneumoniae [14]) [mm]
O=S(=O)(Cc1nnc(-c2ccccc2)o1)c1ccccc1 |  |  |  | 12 | 14 | 11 | 18 | 13 | 17 | 17 | 14 | 19 | 15 | 15 | 15 | 16 | 18
O=S(=O)(Cc1nnc(-c2ccccc2Cl)o1)c1ccccc1 |  |  |  | 14 | 14 | 16 | 20 | 17 | 17 | 17 | 15 | 22 | 16 | 18 | 16 | 12 | 15
O=S(=O)(Cc1nnc(-c2ccccc2)o1)c1ccc(Cl)cc1 | 400 (≈ 1190 µM) |  |  | 15 | 12 | 15 | 20 | 17 | 19 | 15 | 16 | 17 | 18 | 15 | 16 | 14 | 16
O=S(=O)(Cc1ccc(Cl)cc1)Cc1nnc(-c2ccccc2)o1 | 400 (≈ 1150 µM) | 400 (≈ 1150 µM) | 400 (≈ 1150 µM) | 18 | 15 | 18 | 19 | 19 | 21 | 17 | 17 | 22 | 20 | 19 | 16 | 16 | 18

Second part, led by results:

MIC (Fusarium solani [15]) [µg/mL] | MIC (Curvularia lunata [16]) [µg/mL] | MIC (Staphylococcus aureus [17]) [µg/mL] | Compound | zone of inhibition at 100 µg/disc (Staphylococcus aureus [1]) [mm] | zone of inhibition at 100 µg/disc (Proteus vulgaris [2]) [mm] | zone of inhibition at 100 µg/disc (Bacillus subtilis [3]) [mm] | zone of inhibition at 200 µg/disc (Fusarium solani [4]) [mm] | zone of inhibition at 200 µg/disc (Bacillus subtilis [5]) [mm] | zone of inhibition at 200 µg/disc (Aspergillus niger [6]) [mm] | zone of inhibition at 200 µg/disc (Proteus vulgaris [7]) [mm] | zone of inhibition at 100 µg/disc (Aspergillus niger [8]) [mm] | zone of inhibition at 200 µg/disc (Curvularia lunata [9]) [mm] | zone of inhibition at 200 µg/disc (Staphylococcus aureus [10]) [mm] | zone of inhibition at 100 µg/disc (Curvularia lunata [11]) [mm] | zone of inhibition at 100 µg/disc (Fusarium solani [12]) [mm] | zone of inhibition at 100 µg/disc (Klebsiella pneumoniae [13]) [mm] | zone of inhibition at 200 µg/disc (Klebsiella pneumoniae [14]) [mm]
400 (≈ 1150 µM) | 400 (≈ 1150 µM) | 400 (≈ 1150 µM) | O=S(=O)(Cc1ccccc1)Cc1nnc(-c2ccccc2Cl)o1 | 17 | 15 | 15 | 19 | 18 | 21 | 17 | 18 | 23 | 20 | 18 | 17 | 14 | 16
400 (≈ 1270 µM) |  | 400 (≈ 1270 µM) | O=S(=O)(Cc1ccccc1)Cc1nnc(-c2ccccc2)o1 | 16 | 12 | 14 | 20 | 17 | 17 | 15 | 16 | 22 | 18 | 18 | 17 | 15 | 18
